# Results gathered from unrelated publications.
# Compare with care: the assays were run in different laboratories.
# STK38: Serine/threonine-protein kinase 38 (STK38, Homo sapiens, UniProt Q15208)
# Nos2: Nitric oxide synthase, inducible (Nos2, Mus musculus, UniProt P29477)
Compound,target,effect on,mode,method,concentration,measurement,value
COc1ncccc1-c1cnn2ccc(N3CCN(C(=O)OC(C)C)CC3)nc12,STK38,binding,,competition with immobilised ligand,1 µM,remaining binding,84%
C[C@H](C(=O)N[C@H]1COc2ccccc2[C@@H]1S(C)(=O)=O)c1ccc(F)cc1,Nos2,enzyme activity,inhibitor,,10 µM,inhibition,3%
Cc1nn(C)cc1-c1nc2c(N3CCN(Cc4ccc(Cl)cc4)CC3)c(Cl)cnc2[nH]1,STK38,binding,,competition with immobilised ligand,1 µM,remaining binding,86%
COc1cc(Nc2ncc(F)c(Nc3ccc4c(n3)NC(=O)C(C)(C)O4)n2)cc(OC)c1OC,"Citron Rho-interacting kinase (CIT, Homo sapiens, UniProt O14578)",binding,,,10 µM,inhibition,99%
Nc1ncc(-c2nc(N3CCOCC3)nc(N3CCOCC3)n2)c(C(F)F)n1,"Proto-oncogene tyrosine-protein kinase receptor Ret (RET, Homo sapiens, UniProt P07949, M918T)",binding,,competition with immobilised ligand,10 µM,remaining binding,78%
c1ccc(C(NCCNC(c2ccccc2)c2ccccc2)c2ccccc2)cc1,Nos2,enzyme activity,inhibitor,,10 µM,inhibition,3%
C#Cc1n[nH]c2c(-c3cn(C(C)c4ccccn4)c(=O)[nH]c3=O)cc(F)cc12 (centres unmarked),"Proto-oncogene tyrosine-protein kinase receptor Ret (RET, Homo sapiens, UniProt P07949, V804L)",enzyme activity,inhibitor,,1 µM,inhibition,4.9%
Cc1sc2c(c1C)C(c1ccc(Cl)cc1)=N[C@@H](CC(=O)OC(C)(C)C)c1nnc(C)n1-2,"Stimulator of interferon genes protein (STING1, Homo sapiens, UniProt Q86WV6, H232R)",thermal stability,,DSF,50 µM,ΔTm,-0.5 °C
